“And” between values parts separate entries of the source, which are not always exact repeats. Identical values can stand only once.
Each compound was assayed on SK-MEL-5 TRPM1 promoter luciferase reporter, 24 h (assay: inhibitors of MITF-driven TRPM1 reporter, dose response, cell-based, SK-MEL-5, luciferase, dry powder, set 5 (AID 624363)).
Method in brief: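 Assay system: SK-MEL-5 melanoma line with stable TRPM1 promoter–luciferase reporter; buffer or medium: phenol red-free DMEM, 10% FBS; compound: pin-transferred compounds; incubation: compound exposure 24 h at 37 °C, one day after plating; detection: SteadyGlo luciferase luminescence after 5 min at room temperature; control set: parthenolide 27 µM positive control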

SMILES | AC50
C=CCNC1=C(N2CCSCC2)C(=O)c2ccccc2C1=O | 3.93 µM
O=C1C=C(Nc2ccccc2)C(=O)c2ccccc21 | 4.02 µM and 5.21 µM
O=C(NC1=C(N2CCSCC2)C(=O)c2ccccc2C1=O)c1ccccc1 | 4.96 µM
CCN(CC)CCCNC1=C(Nc2ccccc2)C(=O)c2ccccc2C1=O | 2.17 µM
C=C1C(=O)OC2C1CC/C(C)=C\CCC1(C)OC21 (stereo not drawn) | 3.51 µM
O=C1C(NS(=O)(=O)c2ccc(Br)cc2)=C(N2CCCCC2)C(=O)c2ccccc21 | 27.7 µM
O=C1C(NS(=O)(=O)c2ccc(Br)s2)=C(N2CCSCC2)C(=O)c2ccccc21 | 22.7 µM
COc1ccc(S(=O)(=O)N(C(C)=O)c2ccc(OC(C)=O)c3ccccc23)cc1[N+](=O)[O-] | 6.42 µM
CCN(CC)CCNC1=C(Nc2ccccc2)C(=O)c2ccccc2C1=O | 4.88 µM
O=C1C(NS(=O)(=O)c2ccccc2)=C(N2CCOCC2)C(=O)c2ccccc21 | 19.3 µM
Cc1ccc(C(=O)NC2=C(c3ccccc3)C(=O)c3ccccc3C2=O)o1 | 3.23 µM
CCN1c2ccccc2NC2N=C(OC)C(c3ccccc3)C21 (stereo not drawn) | 3.74 µM
CC(=O)NC1=C(c2cccc(Cl)c2)C(=O)c2ccccc2C1=O | 3.67 µM
CC(=O)NC1=C(c2ccccc2)C(=O)c2ccccc2C1=O | 6.67 µM
C=CCNC1=C(NCCN(CC)CC)C(=O)c2ccccc2C1=O | 4.88 µM
COc1ccc(C2=C(NC(C)=O)C(=O)c3ccccc3C2=O)cc1 | 4.84 µM
COC1=C(NS(=O)(=O)c2ccc(Br)cc2)C(=O)c2ccccc2C1=O | 7.22 µM
CC1CCN(CC(CS(=O)(=O)c2ccc([N+](=O)[O-])cc2)N2CCC(C)CC2)CC1 (stereo not drawn) | 2.71 µM
O=C1C(NS(=O)(=O)c2ccc(Br)cc2)=C(N2CCOCC2)C(=O)c2ccccc21 | 14.4 µM
O=C(NC1=C(c2ccccc2)C(=O)c2ccccc2C1=O)c1ccc(Br)cc1 | 24.4 µM
CC(=O)N(C)C1=C(N2CCCCC2)C(=O)c2ccccc2C1=O | 0.796 µM
COC1=C(NS(=O)(=O)c2ccccc2)C(=O)c2ccccc2C1=O | 4.93 µM
CN1CCN(C2=C(NS(=O)(=O)c3ccc(Br)cc3)C(=O)c3ccccc3C2=O)CC1 | 7.58 µM
C=CCNC1=C(NS(=O)(=O)c2ccc(Br)cc2)C(=O)c2ccccc2C1=O | 11.9 µM
O=C1C(NS(=O)(=O)c2ccc(Br)s2)=C(N2CCCCC2)C(=O)c2ccccc21 | 23.3 µM
C=CCNC1=C(NCCCN2CCOCC2)C(=O)c2ccccc2C1=O | 13.9 µM
NC1=C(NS(=O)(=O)c2ccc(Br)s2)C(=O)c2ccccc2C1=O | 17.5 µM

SMILES | AC50
NC1=CC(=O)c2ccccc2C1=O | 1.06 µM
O=C1C(Nc2ccccc2)=C(N2CCSCC2)C(=O)c2ccccc21 | 9.7 µM
O=C1C(NS(=O)(=O)c2cccs2)=C(c2ccccc2)C(=O)c2ccccc21 | 10.5 µM
COc1cccc(C2=C(NC(=O)c3ccccc3)C(=O)c3ccccc3C2=O)c1 | 16.6 µM
NC1=C(c2ccccc2)C(=O)c2ccccc2C1=O | 4.34 µM
CCN1CCN(C2=C(Nc3ccccc3)C(=O)c3ccccc3C2=O)CC1 | 0.809 µM
COc1ccc(C2=C(NC(=O)c3ccc(Cl)cc3)C(=O)c3ccccc3C2=O)cc1 | 15.3 µM
O=C1C=C(NS(=O)(=O)c2ccc(Br)cc2)C(=O)c2ccccc21 | 9.16 µM
O=C(NC1=C(N2CCOCC2)C(=O)c2ccccc2C1=O)c1ccccc1 | 8.05 µM
C=CCNC1=C(NCCCN(CC)CC)C(=O)c2ccccc2C1=O | 4.6 µM
CN1CCN(C2=C(NC(=O)c3ccc(Br)cc3)C(=O)c3ccccc3C2=O)CC1 | 1.14 µM
C=CCNC1=C(N2CCCCC2)C(=O)c2ccccc2C1=O | 0.983 µM
CN1CCN(C2=C(NS(=O)(=O)c3ccccc3)C(=O)c3ccccc3C2=O)CC1 | 1.09 µM
C=CCNC1=C(Cl)C(=O)c2ccccc2C1=O | 0.799 µM and 1.88 µM
CCN1CCN(C2=C(NS(=O)(=O)c3ccc(Br)cc3)C(=O)c3ccccc3C2=O)CC1 | 8.69 µM
Cc1nc2ccccc2n1/N=C/c1ccc([N+](=O)[O-])s1 | 4.34 µM
C=CCNC1=C(N(C)C(C)=O)C(=O)c2ccccc2C1=O | 0.0923 µM
C=CCNC1=C(N2CCOCC2)C(=O)c2ccccc2C1=O | 2.54 µM
CN1CCN(C2=C(NS(=O)(=O)c3cccs3)C(=O)c3ccccc3C2=O)CC1 | 3.51 µM
O=C(NC1=C(c2ccccc2)C(=O)c2ccccc2C1=O)c1ccccc1 | 6.93 µM
O=C(NC1=C(c2ccc(OC(F)(F)F)cc2)C(=O)c2ccccc2C1=O)c1ccc(Br)cc1 | 25 µM
C=CCNC1=C(N2CCN(C)CC2)C(=O)c2ccccc2C1=O | 3.89 µM
O=C1C(Nc2ccccc2)=C(N2CCCCC2)C(=O)c2ccccc21 | 6.28 µM
CCN1CCN(C2=C(NS(=O)(=O)c3ccc(Br)s3)C(=O)c3ccccc3C2=O)CC1 | 3.89 µM
O=C1C(Nc2ccccc2)=C(N2CCOCC2)C(=O)c2ccccc21 | 12.8 µM and 7.07 µM
COC1=C(NS(=O)(=O)c2cccs2)C(=O)c2ccccc2C1=O | 17.5 µM

— PubChem BioAssay AID624363 (Broad Institute, 2012)
